Columns and labels:
[1] = test system: OVCAR3 human ovarian cancer cells; assay: Cell viability assay; assay type: cell-based; conditions: OVCAR-3, 72 h, read-out: IC50 against OVCAR3
OVCAR8 cells = assay: Cell viability assay; assay type: cell-based; conditions: Homo sapiens, OVCAR-8, 72 h, read-out: IC50 against OVCAR8
[2] = test system: MOE^LOW murine oviductal epithelial cells; assay: Cell viability assay; assay type: cell-based; conditions: Mus musculus, 72 h, read-out: IC50 against MOE^LOW
[3] = test system: MOE^HIGH murine oviductal epithelial cells; assay: Cell viability assay; assay type: cell-based; conditions: Mus musculus, 72 h, read-out: IC50 against MOE^HIGH
[4] = test system: Na^+/K^+-ATPase (adenosine 5′-triphosphatase from porcine cerebral cortex); assay: Na^+/K^+-ATPase activity assay; assay type: biochemical; conditions: various concentrations, 15 min at 37 °C
How it was run: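 The Na+/K+-ATPase from porcine cerebral cortex, in assay buffer, was mixed with DMSO or test compound in DMSO, and ATP was added to start the reaction. After 15 min at 37 °C, ADP-Glo reagent stopped the reaction and depleted ATP over 40 min at room temperature. Detection reagent then converted ADP to ATP over 60 min, and ATP was read by luciferin/luciferase luminescence.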

OVCAR3 cells [5] = assay: Clonogenic assay; assay type: cell-based, human; conditions: OVCAR3, 21 days, treated every three days
How it was run: (§1)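 Cells in RPMI 1640 with 10% FBS were plated at 200 cells per 60 mm dish and grown 21 days. Test compound or solvent control was given every three days. Colonies were fixed with 4% (w/v) paraformaldehyde, stained with 0.04% (w/v) crystal violet for 30 min at room temperature, imaged and counted by image analysis. Three biological replicates.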

OVSAHO cells [6] = assay: Clonogenic assay; assay type: cell-based, human; conditions: 21 days, treated every three days
How it was run: as §1

OVCAR3 cells [7] = assay: Soft agar colony formation assay; assay type: cell-based, human; conditions: OVCAR3, 21 days, vs DMSO control
How it was run: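 OVCAR3 cells, cultured in RPMI 1640 with 10% FBS, were suspended at 1.5 × 10^4 cells in 0.35% w/v top agar over a 0.5% w/v base agar layer. They were grown 21 days with the medium changed every three days. Colonies were imaged by microscopy and counted by image analysis. Three biological replicates.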

OVSAHO cells [8] = assay: Soft agar colony formation assay; assay type: cell-based, human; conditions: 21 days, vs DMSO control
How it was run: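 OVSAHO cells (1.5 × 104) suspended in 0.35% w/v agar over a 0.5% w/v base agar layer, with test compound or solvent control. Grown 21 days with medium changed every three days. Colonies imaged by microscopy and counted by image analysis; three biological replicates.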

OVCAR3 cells [9] = assay: Cell cycle assay; assay type: cell-based, human; conditions: OVCAR3, 72 h
OVCAR3 cells [10] = assay: Immunoblot analysis with densitometry; assay type: cell-based, human; conditions: for ERK activation (phosphorylated ERK) / p53 expression: OVCAR3, 100 nM; for p53 expression: 72 h; for Bcl-xL expression / Cleaved PARP level / Cleaved caspase 3 level / Mcl-1 expression / p21 protein expression: OVCAR3, western blot densitometry
How it was run: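 OVCAR3 cells exposed to test compound (100 nM, 72 h). Lysed in RIPA buffer on ice for 15 min, then spun at 14,000 g, 4 °C, 15 min. Protein quantified by BCA; 25 μg per lane run on SDS-PAGE and transferred to PVDF. Blocked in 5% milk/TBST for 1 h at RT, primary antibody overnight at 4 °C, secondary 30 min. Chemiluminescent detection, ImageJ densitometry, n = 3.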

OVSAHO cells [11] = assay: Immunoblot analysis with densitometry; assay type: cell-based, human; conditions: for ERK activation (phosphorylated ERK): 100 nM; for p21 protein expression: western blot; for Cleaved PARP expression level: western blot densitometry
OVCA432 cells = assay: Immunoblot analysis; assay type: cell-based, human
[12] = test system: OVCAR3 ovarian cancer cells; conditions: cited from earlier work
[13] = test system: MDA-MB-231 breast cancer cells; conditions: cited from earlier work
HT-29 colon cancer cells = conditions: cited from earlier work
KB nasopharyngeal cells = conditions: cited from earlier work
[14] = test system: normal human colon CCD-112CoN cells; conditions: cited from earlier work
[15] = test system: normal human peripheral blood mononuclear cells; conditions: cited from earlier work
hERG channels = conditions: cited from earlier work

Row | Compound | IC50 [2] [µM] | IC50 [3] [µM] | Cell cycle distribution (OVCAR3 cells [9]) | ERK activation (phosphorylated ERK) (OVCAR3 cells [10]) | p53 expression (OVCAR3 cells [10]) | Bcl-xL expression (OVCAR3 cells [10]) | Cleaved PARP level (OVCAR3 cells [10]) | Cleaved caspase 3 level (OVCAR3 cells [10]) | Mcl-1 expression (OVCAR3 cells [10]) | p21 protein expression (OVCAR3 cells [10]) | ERK activation (phosphorylated ERK) (OVSAHO cells [11]) | p21 protein expression (OVSAHO cells [11]) | Cleaved PARP expression level (OVSAHO cells [11]) | p53 expression (OVCA432 cells) | further results
1 | CO[C@H]1[C@H](O[C@H]2CC[C@]3(C=O)[C@H]4CC[C@]5(C)[C@@H](C6=CC(=O)OC6)CC[C@]5(O)[C@@H]4CC[C@]3(O)C2)O[C@H](C)[C@H](O)[C@@H]1OC [(+)-strebloside, (+)-Strebloside] | > 50 | > 50 | induced an accumulation of cells in the G2/M phase | induced activation of ERK | disappearance of p53 | decrease in Bcl-xL after treatment was not statistically significant | significantly higher levels of cleaved PARP | significant increase in cleaved caspase 3 | expressed less Mcl-1 than control cells | expressed more p21 protein than the control | induced activation of ERK | significant increase in p21 expression | higher than the levels in control cells | decreased expression of p53 | IC50 [1]: 0.134 µM; IC50 (OVCAR8 cells): 0.0911 µM; Inhibition of Na^+/K^+-ATPase activity [4]: inhibited Na^+/K^+-ATPase activity in a concentration-dependent manner; 2D colony formation (OVCAR3 cells [5]): neither OVCAR3 nor OVSAHO cells formed colonies; 2D colony formation (OVSAHO cells [6]): neither OVCAR3 nor OVSAHO cells formed colonies; Soft agar colony formation (anchorage-independent growth) (OVCAR3 cells [7]): formed significantly less soft agar colonies than a DMSO control; Soft agar colony formation (anchorage-independent growth) (OVSAHO cells [8]): no difference was detected; In vivo potency in hollow fiber assay [12]: significant potency in vivo; In vivo potency in hollow fiber assay [13]: significant potency in vivo; Cytotoxicity (HT-29 colon cancer cells): potent cytotoxicity; Cytotoxicity (KB nasopharyngeal cells): potent cytotoxicity; Toxicity compared with digoxin [14]: not as toxic as digoxin; Toxicity compared with digoxin [15]: not as toxic as digoxin
2 | C[C@H]1O[C@@H](O[C@H]2[C@@H](O)C[C@H](O[C@H]3[C@@H](O)C[C@H](O[C@H]4CC[C@@]5(C)[C@H](CC[C@@H]6[C@@H]5CC[C@]5(C)[C@@H](C7=CC(=O)OC7)CC[C@]65O)C4)O[C@@H]3C)O[C@@H]2C)C[C@H](O)[C@@H]1O [digitoxin, reference compound] | > 50 | > 50 | accumulation of cells in the G2/M phase | induced activation of ERK | disappearance of p53 | decrease in Bcl-xL after treatment was not statistically significant | significantly higher levels of cleaved PARP | significant increase in cleaved caspase 3 | expressed less Mcl-1 than control cells | expressed more p21 protein than the control | induced activation of ERK | significant increase in p21 expression | higher than the levels in control cells | decreased expression of p53 | Interaction with hERG channels and hERG trafficking (hERG channels): reported to interact with hERG channels and hERG trafficking
